The text below walks through data of ChEMBL document CHEMBL3286358, “Biological evaluation of tanshindiols as EZH2 histone methyltransferase inhibitors” (Bioorg Med Chem Lett, 2014).

Assay [1] deals with Pfeiffer. In words: Induction of apoptosis in human Pfeiffer cells assessed as DNA content at 1 to 5 uM after 72 hrs by DAPI staining-based analysis. The format is functional, cell-based. In outline:
(§1)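 Pfeiffer cells (DLBCL carrying EZH2 A677G) exposed 72 h to 1, 2.5 or 5 µM, with untreated control. DNA content histograms are gated as M1 sub-G1, M2 G1, M3 S and M4 G2/M. Values are the percentage of cells in each gate.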

A short description of assay [2]: Cell cycle arrest in human Pfeiffer cells assessed as accumulation at G2/M phase at 2.5 uM after 72 hrs (reference value: 10%). The format is functional, cell-based. In outline: as §1
Assay [3] can be described thus: Cytotoxicity against human Pfeiffer cells expressing EZH2 […] mutant assessed as growth inhibition after 72 hrs by WST-1 assay. It is filed as functional. In short, it runs like this:
(§2)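 Growth inhibition of tumour lines read by WST-1 viability assay. GI50 taken as the half-maximal growth-inhibitory concentration.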
In general terms: Formazan colour is commonly taken as a measure of viable cells.

The subject of another assay is PC-3. In words: Cytotoxicity against human PC3 cells assessed as growth inhibition after 72 hrs by WST-1 assay. The format is functional. The following applies: PC-3, 72 h. In short, it runs like this: as §2
Assay [4] is described as follows: Cytotoxicity against human U87MG cells assessed as growth inhibition after 72 hrs by WST-1 assay. It is filed as functional, U-87MG ATCC. The following applies: U-87 MG. In outline:
as §2

The nature of assay [5]: Cell cycle arrest in human Pfeiffer cells assessed as accumulation at S phase at 5 uM after 72 hrs (reference value: 21%). It is filed as functional, cell-based. In outline: as §1
Assay [6] in a line: Cell cycle arrest in human Pfeiffer cells assessed as accumulation at S phase at 1 uM after 72 hrs (reference value: 21%). The format is functional, cell-based. In outline:
as §1

Assay [7] deals with Pfeiffer. The experiment in a line: Induction of apoptosis in human Pfeiffer cells assessed as increase in cleaved caspase-7 level at 1 to 3 uM after 72 hrs by Western blotting analysis. It is filed as functional, cell-based. In short, it runs like this: (§3)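 Pfeiffer cells treated 72 h. Lysates analysed by Western blot for apoptosis markers.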
For orientation: Immunoblotting shows a protein as a band on a membrane.

A short description of assay [8]: Cell cycle arrest in human Pfeiffer cells assessed as accumulation at G1 phase at 1 uM after 72 hrs (reference value: 59%). It is filed as functional, cell-based. In outline:
as §1

Assay [9] in a line: Cell cycle arrest in human Pfeiffer cells assessed as accumulation at G1 phase at 2.5 uM after 72 hrs (reference value: 59%). The format is functional, cell-based. In short, it runs like this:
as §1

Assay [10] in a line: Cell cycle arrest in human Pfeiffer cells assessed as accumulation at sub-G1 phase at 1 uM after 72 hrs (reference value: 9%). It is filed as functional, cell-based. In short, it runs like this: as §1
Assay [11] is described as follows: Cytotoxicity against human U2932 cells assessed as growth inhibition after 72 hrs by WST-1 assay. Particulars: U2932, 72 h. The format is functional. In outline:
as §2

A short description of assay [12]: Cell cycle arrest in human Pfeiffer cells assessed as accumulation at sub-G1 phase at 5 uM after 72 hrs (reference value: 9%). The format is functional, cell-based. In outline:
as §1

Assay [13] in a line: Inhibition of EZH2 histone methyltransferase […] mutant in EZH2/SUZ12/EED/RbAp46/48 protein complex (unknown origin) using histone H3 peptide/S-adenosylmethionine as substrate after 2 hrs by Lineweaver-Burk plot analysis. Also noted: species or system Homo sapiens. In short, it runs like this: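 EZH2 A677G mutant activity measured with inhibitor at 0, 0.625, 1.25 and 2.5 µM. Inhibition mode analysed by Lineweaver–Burk plot.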

Assay [14] concerns Pfeiffer. In words: Induction of apoptosis in human Pfeiffer cells assessed as increase in cleaved PARP level at 1 to 3 uM after 72 hrs by Western blotting analysis. It is filed as functional, cell-based. In short, it runs like this: as §3
Assay [15] is described as follows: Cell cycle arrest in human Pfeiffer cells assessed as accumulation at S phase at 2.5 uM after 72 hrs (reference value: 21%). The format is functional, cell-based. In outline:
as §1

The nature of assay [16]: Cell cycle arrest in human Pfeiffer cells assessed as accumulation at G1 phase at 5 uM after 72 hrs (reference value: 59%). It is filed as functional, cell-based. In short, it runs like this:
as §1

Assay [17] has as its target EZH2/SUZ12/EED/RBBP7/RBBP4. In words: Competitive inhibition of EZH2 histone methyltransferase activity in EZH2/SUZ12/EED/RbAp46/48 (unknown origin) using histone H3 peptide/varying concentration of S-adenosylmethionine as substrate after 2 hrs by Lineweaver-Burk plot analysis. It is filed as protein-complex assay, Homo sapiens. In outline:
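PRC2 complex (EZH2, EED, SUZ12, RbAp46/48) as enzyme. Histone H3 peptide fixed at 150 nM, SAM varied. Inhibitor at 0, 0.625, 1.25 and 2.5 µM.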

Assay [18] in a line: Cell cycle arrest in human Pfeiffer cells assessed as accumulation at G2/M phase at 1 uM after 72 hrs (reference value: 10%). The format is functional, cell-based. In short, it runs like this:
as §1

The target of assay [19] is Histone-lysine N-methyltransferase EZH2 (Homo sapiens) (UniProt Q15910). Particulars: 3 uM.
Assay [20] concerns Pfeiffer. The experiment in a line: Induction of apoptosis in human Pfeiffer cells assessed as increase in cleaved caspase-3 level at 1 to 3 uM after 72 hrs by Western blotting analysis. It is filed as functional, cell-based. In short, it runs like this: as §3
Assay [21] can be described thus: Cell cycle arrest in human Pfeiffer cells assessed as accumulation at G2/M phase at 5 uM after 72 hrs (reference value: 10%). The format is functional, cell-based. In outline:
as §1

A short description of assay [22]: Cell cycle arrest in human Pfeiffer cells assessed as accumulation at sub-G1 phase at 2.5 uM after 72 hrs (reference value: 9%). It is filed as functional, cell-based. In outline:
as §1

In assay [23] the target is EZH2/SUZ12/EED complex (Homo sapiens) (UniProt Q15910+O75530+Q15022). The experiment in a line: (§4) Inhibition of EZH2 histone methyltransferase activity in EZH2/SUZ12/EED protein complex (unknown origin) using histone H3 peptide/S-adenosylmethionine as substrate after 2 hrs by TR-FRET assay. Background: Time-resolved FRET reads energy transfer from a long-lived donor to a nearby acceptor.

A further assay addresses EZH2/SUZ12/EED complex (Homo sapiens, UniProt O75530+Q15022+Q15910). The assay is described as §4.
The next assay has as its system T98G. The experiment in a line: Cytotoxicity against human T98G cells assessed as growth inhibition after 72 hrs by WST-1 assay. The format is functional. In outline:
as §2

Assay [24] concerns the target Histone-lysine N-methyltransferase EZH2 (Homo sapiens) (UniProt Q15910). Particulars: 1 to 3 uM.
The target is the same in assay [25]. The following applies: 3 uM. The source holds these as a separate data set.
A further assay relates to Daudi. The experiment in a line: Cytotoxicity against human Daudi cells assessed as growth inhibition after 72 hrs by WST-1 assay. The format is functional. In short, it runs like this:
as §2

Another assay relates to A549. In words: Cytotoxicity against human A549 cells assessed as growth inhibition after 72 hrs by WST-1 assay. Particulars: A549, 72 h. The format is functional. In outline:
as §2

Activity calls are given as the source filed them. The calls are words filed in the database; no cut-off is given here.

EZH2/SUZ12/EED complex, sequence (Q15910 whole entry): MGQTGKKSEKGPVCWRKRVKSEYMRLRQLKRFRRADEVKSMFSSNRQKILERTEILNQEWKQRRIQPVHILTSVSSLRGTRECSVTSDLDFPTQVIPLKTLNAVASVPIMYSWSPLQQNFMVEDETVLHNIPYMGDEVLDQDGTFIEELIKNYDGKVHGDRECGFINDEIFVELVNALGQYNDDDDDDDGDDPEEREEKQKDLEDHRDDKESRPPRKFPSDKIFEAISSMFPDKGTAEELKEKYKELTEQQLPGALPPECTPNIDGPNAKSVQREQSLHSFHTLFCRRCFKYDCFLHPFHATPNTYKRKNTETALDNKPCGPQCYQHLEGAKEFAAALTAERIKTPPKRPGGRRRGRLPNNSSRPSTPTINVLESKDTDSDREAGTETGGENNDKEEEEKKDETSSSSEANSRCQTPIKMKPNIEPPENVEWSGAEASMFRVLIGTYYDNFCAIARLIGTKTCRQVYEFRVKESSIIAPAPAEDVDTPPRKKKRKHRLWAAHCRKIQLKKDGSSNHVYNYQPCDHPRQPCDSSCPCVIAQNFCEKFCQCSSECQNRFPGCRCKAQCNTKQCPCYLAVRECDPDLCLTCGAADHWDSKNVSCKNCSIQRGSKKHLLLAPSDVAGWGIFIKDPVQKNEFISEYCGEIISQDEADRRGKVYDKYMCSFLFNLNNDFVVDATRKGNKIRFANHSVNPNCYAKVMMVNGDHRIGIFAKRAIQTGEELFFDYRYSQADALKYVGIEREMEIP
EZH2/SUZ12/EED complex, sequence (O75530 whole entry): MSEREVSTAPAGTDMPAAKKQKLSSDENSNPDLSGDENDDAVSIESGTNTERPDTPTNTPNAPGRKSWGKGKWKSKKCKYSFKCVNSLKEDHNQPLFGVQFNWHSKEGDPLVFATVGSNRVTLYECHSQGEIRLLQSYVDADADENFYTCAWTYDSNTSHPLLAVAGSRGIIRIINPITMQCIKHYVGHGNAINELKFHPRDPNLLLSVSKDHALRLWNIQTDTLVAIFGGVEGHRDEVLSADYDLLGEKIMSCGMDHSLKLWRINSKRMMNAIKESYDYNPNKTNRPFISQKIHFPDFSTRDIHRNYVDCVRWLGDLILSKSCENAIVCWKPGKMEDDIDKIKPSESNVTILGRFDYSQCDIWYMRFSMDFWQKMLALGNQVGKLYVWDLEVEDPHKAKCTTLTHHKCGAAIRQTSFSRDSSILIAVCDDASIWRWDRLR
EZH2/SUZ12/EED complex, sequence (Q15022 whole entry): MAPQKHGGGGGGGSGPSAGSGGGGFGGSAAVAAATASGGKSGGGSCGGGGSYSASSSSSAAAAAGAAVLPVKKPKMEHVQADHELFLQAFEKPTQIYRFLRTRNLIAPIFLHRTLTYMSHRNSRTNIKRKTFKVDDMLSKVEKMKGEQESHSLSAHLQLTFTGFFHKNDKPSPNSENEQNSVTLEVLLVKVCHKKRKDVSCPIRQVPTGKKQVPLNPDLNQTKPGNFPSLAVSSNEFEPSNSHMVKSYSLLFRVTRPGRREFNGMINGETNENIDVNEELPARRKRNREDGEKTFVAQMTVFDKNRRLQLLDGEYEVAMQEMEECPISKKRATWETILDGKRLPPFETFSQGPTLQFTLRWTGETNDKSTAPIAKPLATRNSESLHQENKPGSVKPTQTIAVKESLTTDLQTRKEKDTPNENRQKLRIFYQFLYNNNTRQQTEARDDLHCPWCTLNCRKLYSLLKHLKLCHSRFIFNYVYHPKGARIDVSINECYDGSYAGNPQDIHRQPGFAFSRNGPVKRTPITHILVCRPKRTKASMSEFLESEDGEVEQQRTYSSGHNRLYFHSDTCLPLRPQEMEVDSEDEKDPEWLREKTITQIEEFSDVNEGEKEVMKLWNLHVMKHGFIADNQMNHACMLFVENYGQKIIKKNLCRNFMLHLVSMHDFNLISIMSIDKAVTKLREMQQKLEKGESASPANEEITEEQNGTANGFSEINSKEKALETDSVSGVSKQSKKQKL
Histone-lysine N-methyltransferase EZH2 (Homo sapiens), sequence (Q15910 whole entry, looked up): as the sequence (Q15910 whole entry) above
EZH2/SUZ12/EED complex (Homo sapiens), sequence (O75530 2-441 partner limits assumed): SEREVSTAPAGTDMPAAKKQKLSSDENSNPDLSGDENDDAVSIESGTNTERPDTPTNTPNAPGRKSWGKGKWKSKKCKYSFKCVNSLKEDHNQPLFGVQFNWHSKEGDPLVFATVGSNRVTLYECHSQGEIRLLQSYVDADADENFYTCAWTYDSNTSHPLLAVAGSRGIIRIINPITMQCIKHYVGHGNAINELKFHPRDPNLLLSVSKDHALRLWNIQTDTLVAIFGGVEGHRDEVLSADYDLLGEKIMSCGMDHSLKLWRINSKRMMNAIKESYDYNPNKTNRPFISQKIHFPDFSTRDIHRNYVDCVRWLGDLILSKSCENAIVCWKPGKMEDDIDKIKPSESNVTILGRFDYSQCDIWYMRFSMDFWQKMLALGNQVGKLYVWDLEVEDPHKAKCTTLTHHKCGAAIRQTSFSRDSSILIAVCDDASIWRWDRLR
EZH2/SUZ12/EED complex (Homo sapiens), sequence (Q15022 whole entry partner): as the sequence (Q15022 whole entry) above
EZH2/SUZ12/EED complex (Homo sapiens), sequence (Q15910 whole entry): as the sequence (Q15910 whole entry) above

One may read the GI50 as the concentration that inhibits growth by half. In general, Ki refers to a measure of affinity in units of concentration, obtained from inhibition or displacement. High values mean lower affinity, low ones higher affinity. In general, inhibition refers to the drop in the measured response relative to a control, in per cent. Broadly, the IC50 is the concentration at which inhibition is half-maximal. A lower IC50 goes with higher potency. In the case of `Cc1coc2c1C(=O)C(=O)c1c-2ccc2c1CC[C@@H](O)[C@]2(C)O`, the result with Pfeiffer [1], with Pfeiffer [7], with Pfeiffer [14] and in the assay with Pfeiffer [20] was Active. The Activity in [2] was 11%; in assay [5], 29%; in assay [6], 20%; in assay [8], 58%; in assay [9], 51%; in assay [10] it was 11%. Also, the Activity was 21% in [12]; 24% in assay [15]; 41% in assay [16]; 11% in [18]; 7% in assay [21]; 13% in assay [22]. Also, the concentration for 50% growth inhibition (GI50) is 1.5 µM in assay [3]; 4 µM in the assay with PC-3; 5.7 µM in [4]; 9.5 µM in [11]; 6 µM in the assay on T98G; 10.6 µM with Daudi. For the same molecule, the GI50 in the assay with A549 came to 4.2 µM. Also, the Ki in assay [13] came to 0.176 µM; in assay [17], 0.194 µM. The inhibition in assay [19] is 50%; in assay [23], “Dose-dependent effect”; in assay [25], 50%. Besides, the 50% inhibitory concentration (IC50) against EZH2/SUZ12/EED complex is 0.55 µM. In [24], the inhibition entry was “Active”.

As to `Cc1coc2c1C(=O)C(=O)c1c-2ccc2c(C)cccc12` [TANSHINONE I], the inhibition entry in assay [23] was “Dose-dependent effect”. It took 8.9 µM to reach half-maximal inhibition on EZH2/SUZ12/EED complex (IC50).

Take `CC[C@H](C)n1cc(C)c2c(C(=O)NCc3c(C)cc(C)[nH]c3=O)cc(-c3ccc(N4CCNCC4)nc3)cc21` [GSK2816126]: the GI50 in assay [3] is 0.18 µM; in the assay with PC-3, 9.4 µM; in assay [4] it was 28.5 µM; in assay [11], 6.7 µM; in the assay with T98G, 12.6 µM; in the assay on Daudi it was 11.2 µM. The 50% growth inhibitory concentration (GI50) with A549 amounted to 18.7 µM.

Regarding `COC(=O)[C@@]1(C)CCCc2c1ccc1c2C(=O)C(=O)c2c(C)coc2-1` [METHYL TANSHINONATE], in [23], the inhibition entry is “Dose-dependent effect”. Besides, the 50% inhibitory concentration (IC50) on EZH2/SUZ12/EED complex was found to be 9.6 µM.

Turning to `Cc1coc2c1C(=O)C(=O)c1c-2ccc2c1CC[C@H](O)[C@]2(C)O`, the inhibition entry in [23] was “Dose-dependent effect”. This molecule registered an IC50 on EZH2/SUZ12/EED complex of 0.52 µM.

In the case of `Cc1coc2c1C(=O)C(=O)c1c-2ccc2c1CCCC2(C)CO` (configuration not stated) [TANSHINONE IIB], the inhibition result in [23] was “Dose-dependent effect”. At EZH2/SUZ12/EED complex, the IC50 amounted to 4.8 µM.

Turning to `Cc1coc2c1C(=O)C(=O)c1c-2ccc2c1CCCC2(C)C` [TANSHINONE IIA], in [23], the inhibition entry was “Dose-dependent effect”. The molecule also returned an IC50 against EZH2/SUZ12/EED complex of 28.1 µM.
